Reference: ChEMBL document CHEMBL1131159, “Bis-cationic heteroaromatics as macrofilaricides: synthesis of bis-amidine and bis-guanylhydrazone derivatives of substituted imidazo[1,2-a]pyridines” (1998)
Where “and” joins values, the source holds several entries; their conditions need not be identical. Equal entries are not always repeated.

Tests used:
Acanthocheilonema viteae = test: Macrofilarial reduction at 100 mg/kg dosage by subcutaneous administration for a period of 5 days against Acanthocheilonema viteae; type: functional
In short: (§1)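 Jirds doubly infected with A. viteae and B. pahangi were dosed subcutaneously once daily on five successive days. Each series included a flubendazole positive control at 2.0 mg/day for 5 days. Jirds were killed 56 days later and worms of each species counted. Worm percentage was compared with untreated negative controls, and ≥60% reduction was scored as active.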

Brugia pahangi = test: Macrofilarial reduction at 100 mg/kg dosage by subcutaneous administration for a period of 5 days against Brugia pahangi; type: functional; in short: as §1
[1] = Compound was tested for macrofilarial reduction at 12.5 mg/kg dosage by subcutaneous administration for a period of 5 days against Acanthocheilonema viteae (Acanthocheilonema viteae); type: functional, Meriones unguiculatus; in short: as §1
Meriones unguiculatus [2] = test: Compound was tested for macrofilarial reduction at 12.5 mg/kg dosage by subcutaneous administration for a period of 5 days against Brugia pahangi (Brugia pahangi).; type: functional; in short: as §1
Meriones unguiculatus [3] = test: Compound was tested for macrofilarial reduction at 100 mg/kg dosage by subcutaneous administration for a period of 5 days against Acanthocheilonema viteae (Acanthocheilonema viteae); Toxic; type: functional, organism-based; design: dose 100 mg/kg; in short: as §1
Meriones unguiculatus [4] = test: Compound was tested for macrofilarial reduction at 100 mg/kg dosage by subcutaneous administration for a period of 5 days against Brugia pahangi (Brugia pahangi); Toxic; type: functional, organism-based; design: dose 100 mg/kg; in short: as §1
Meriones unguiculatus [5] = test: Compound was tested for macrofilarial reduction at 100 mg/kg dosage by subcutaneous administration for a period of 5 days against Brugia pahangi (Brugia pahangi). * Toxicity noted at this dosage; type: functional; in short: as §1
Meriones unguiculatus [6] = test: Compound was tested for macrofilarial reduction at 100 mg/kg dosage by subcutaneous administration for a period of 5 days against Acanthocheilonema viteae (Acanthocheilonema viteae) * Toxicity noted at this dosage; type: functional; in short: as §1
Meriones unguiculatus [7] = test: Compound was tested for macrofilarial reduction at 3.12 mg/kg dosage by subcutaneous administration for a period of 5 days against Acanthocheilonema viteae (Acanthocheilonema viteae); type: functional; in short: as §1
Meriones unguiculatus [8] = test: Compound was tested for macrofilarial reduction at 3.12 mg/kg dosage by subcutaneous administration for a period of 5 days against Brugia pahangi (Brugia pahangi).; type: functional; in short: as §1
Meriones unguiculatus [9] = test: Compound was tested for macrofilarial reduction at 50 mg/kg dosage by subcutaneous administration for a period of 5 days against Acanthocheilonema viteae (Acanthocheilonema viteae); type: functional; in short: as §1
Meriones unguiculatus [10] = test: Compound was tested for macrofilarial reduction at 25 mg/kg dosage by subcutaneous administration for a period of 5 days against Acanthocheilonema viteae (Acanthocheilonema viteae); type: functional; in short: as §1
Meriones unguiculatus [11] = test: Compound was tested for macrofilarial reduction at 50 mg/kg dosage by subcutaneous administration for a period of 5 days against Brugia pahangi (Brugia pahangi).; type: functional; in short: as §1
Meriones unguiculatus [12] = test: Compound was tested for macrofilarial reduction at 25 mg/kg dosage by subcutaneous administration for a period of 5 days against Brugia pahangi (Brugia pahangi).; type: functional; in short: as §1
Meriones unguiculatus [13] = test: Compound was tested for macrofilarial reduction at 6.25 mg/kg dosage by subcutaneous administration for a period of 5 days against Brugia pahangi (Brugia pahangi).; type: functional; in short: as §1
Meriones unguiculatus [14] = test: Compound was tested for macrofilarial reduction at 6.25 mg/kg dosage by subcutaneous administration for a period of 5 days against Acanthocheilonema viteae (Acanthocheilonema viteae); type: functional; in short: as §1
Meriones unguiculatus [15] = test: Compound was tested for macrofilarial reduction at 1.56 mg/kg dosage by subcutaneous administration for a period of 5 days against Brugia pahangi (Brugia pahangi).; type: functional; in short: as §1
Meriones unguiculatus [16] = test: Compound was tested for macrofilarial reduction at 75 mg/kg dosage by subcutaneous administration for a period of 5 days against Acanthocheilonema viteae (Acanthocheilonema viteae); type: functional; in short: as §1
Meriones unguiculatus [17] = test: Compound was tested for macrofilarial reduction at 75 mg/kg dosage by subcutaneous administration for a period of 5 days against Brugia pahangi (Brugia pahangi).; type: functional; in short: as §1
Meriones unguiculatus [18] = test: Compound was tested for macrofilarial reduction at 1.56 mg/kg dosage by subcutaneous administration for a period of 5 days against Acanthocheilonema viteae (Acanthocheilonema viteae); type: functional; in short: as §1

## c1ccn2cc(-c3ccc(C4=NCCCN4)cc3)nc2c1
Acanthocheilonema viteae
  Reduction: 0%
Brugia pahangi
  Reduction: 0%

## c1ccn2cc(-c3ccc(C4=NCCN4)cc3)nc2c1
Acanthocheilonema viteae
  Reduction: 20%
Brugia pahangi
  Reduction: 8%

## C(=NNC1=NCCCN1)c1ccc(-c2cn3ccccc3n2)cc1
Acanthocheilonema viteae
  Reduction: 0%
Brugia pahangi
  Reduction: 0%

## C(=NNC1=NCCCN1)c1ccc2nc(C=NNC3=NCCCN3)cn2c1
Acanthocheilonema viteae
  Reduction: 0%
Brugia pahangi
  Reduction: 5%

## CN1CCN(C(=N)/C=C/c2ccc(-c3cn4cc(/C=C/C(=N)N5CCN(C)CC5)ccc4n3)cc2)CC1
[1]
  Reduction: 57%
Meriones unguiculatus [2]
  Reduction: 0%

## N=C(c1ccc(-c2cn3ccccc3n2)cc1)N1CCCC1
Acanthocheilonema viteae
  Reduction: 0%
Brugia pahangi
  Reduction: 36%

## N=C(NN=Cc1ccc2nc(C=NNC(=N)N3CCCC3)cn2c1)N1CCCC1
Acanthocheilonema viteae
  Reduction: 0%
Brugia pahangi
  Reduction: 5%

## N=C(c1ccc(/C=C/c2cn3cc(C(=N)N4CCCC4)ccc3n2)cc1)N1CCCC1
Meriones unguiculatus [3]
  Reduction: Toxic
Meriones unguiculatus [4]
  Reduction: Toxic

## N=C(NN=Cc1ccc(-c2cn3cc(C=NNC(=N)N4CCCC4)ccc3n2)cc1)N1CCCC1
Meriones unguiculatus [5]
  Reduction: 0%
Acanthocheilonema viteae
  Reduction: 60%
Brugia pahangi
  Reduction: 0%
Meriones unguiculatus [6]
  Reduction: 73%

## Nc1ccc(C(=O)NN=Cc2ccc(-c3cn4cc(C=NNC(=O)c5ccc(N)cc5)ccc4n3)cc2)cc1
Acanthocheilonema viteae
  Reduction: 0%
Brugia pahangi
  Reduction: 8%

## C(=Cc1ccc(-c2cn3ccccc3n2)cc1)C1=NCCN1
Acanthocheilonema viteae
  Reduction: 28%
Brugia pahangi
  Reduction: 18%

## N=C(NN=C/C=C/c1ccc(-c2cn3cc(/C=C/C=NNC(=N)N4CCCC4)ccc3n2)cc1)N1CCCC1
[1]
  Reduction: 50%
Meriones unguiculatus [2]
  Reduction: 38%

## N=C(c1ccc2nc(-c3ccccc3)cn2c1)N1CCOCC1
Acanthocheilonema viteae
  Reduction: 0%
Brugia pahangi
  Reduction: 12%

## CC(C)NC(=N)NN=Cc1ccc(-c2cn3cc(C=NNC(=N)NC(C)C)ccc3n2)cc1
Acanthocheilonema viteae
  Reduction: 100%
Brugia pahangi
  Reduction: 32%

## N=C(/C=C/c1ccc(-c2cn3cc(/C=C/C(=N)N4CCOCC4)ccc3n2)cc1)N1CCOCC1
[1]
  Reduction: 50%
Meriones unguiculatus [2]
  Reduction: 0%

## N=C(NN=Cc1ccc(-c2cn3ccccc3n2)cc1)N1CCCC1
Acanthocheilonema viteae
  Reduction: 47%
Brugia pahangi
  Reduction: 0%

## C(=NNC1=NCCCN1)c1ccc(/C=C/c2cn3cc(C=NNC4=NCCCN4)ccc3n2)cc1
Acanthocheilonema viteae
  Reduction: 100%
Brugia pahangi
  Reduction: 32%

## C(/C=C/c1ccc(-c2cn3cc(/C=C/C=NNC4=NCCN4)ccc3n2)cc1)=NNC1=NCCN1
Acanthocheilonema viteae
  Reduction: 71%
Brugia pahangi
  Reduction: 18%

## c1cc(-c2cn3cc(C4=NCCN4)ccc3n2)ccc1C1=NCCN1
Acanthocheilonema viteae
  Reduction: 0%
Brugia pahangi
  Reduction: 35%

## N=C(c1ccc(-c2cn3cc(C(=N)N4CCCC4)ccc3n2)cc1)N1CCCC1
Meriones unguiculatus [7]
  Reduction: 39%
Meriones unguiculatus [8]
  Reduction: 0%

## N=C(c1ccc(-c2cn3ccccc3n2)cc1)N1CCCCC1
Acanthocheilonema viteae
  Reduction: 0%
Brugia pahangi
  Reduction: 15%

## C(=NNC1=NCCN1)c1ccc(-c2cn3cc(C=NNC4=NCCN4)ccc3n2)cc1
Meriones unguiculatus [9]
  Reduction: 100%
Meriones unguiculatus [10]; 25 mg/kg
  Reduction: 82% and 73%
Meriones unguiculatus [11]
  Reduction: 0%
[1]
  Reduction: 82%
Meriones unguiculatus [2]
  Reduction: 0%
Acanthocheilonema viteae; 100 mg/kg
  Reduction: 100% and 78%
Brugia pahangi; 100 mg/kg
  Reduction: 18% and 11%

## C(=C\c1cn2cc(C3=NCCN3)ccc2n1)/c1ccc(C2=NCCN2)cc1
Meriones unguiculatus [3]
  Reduction: Toxic
Meriones unguiculatus [4]
  Reduction: Toxic

## C(=NNC1=NCCS1)c1ccc(-c2cn3cc(C=NNC4=NCCS4)ccc3n2)cc1
Acanthocheilonema viteae
  Reduction: 0%
Brugia pahangi
  Reduction: 38%

## C(=NNC1=NCCN1)c1ccc2nc(C=NNC3=NCCN3)cn2c1
Acanthocheilonema viteae
  Reduction: 5%
Brugia pahangi
  Reduction: 5%

## C(=Cc1ccc(-c2cn3cc(C=CC4=NCCS4)ccc3n2)cc1)C1=NCCS1
Acanthocheilonema viteae
  Reduction: 0%
Brugia pahangi
  Reduction: 0%

## N=C(c1ccc2nc(-c3ccccc3)cn2c1)N1CCCC1
Acanthocheilonema viteae; 100 mg/kg
  Reduction: 60% and 27%
Brugia pahangi; 100 mg/kg
  Reduction: 25% and 0%

## Cc1ccc(S(=O)(=O)NN=Cc2ccc(-c3cn4cc(C=NNS(=O)(=O)c5ccc(C)cc5)ccc4n3)cc2)cc1
Acanthocheilonema viteae
  Reduction: 0%
Brugia pahangi
  Reduction: 16%

## N=C(c1ccc(-c2cn3ccccc3n2)cc1)N1CCOCC1
Acanthocheilonema viteae
  Reduction: 0%
Brugia pahangi
  Reduction: 29%

## C(=NNC1=NCCC1)c1ccc(-c2cn3cc(C=NNC4=NCCC4)ccc3n2)cc1
Acanthocheilonema viteae
  Reduction: 24%
Brugia pahangi
  Reduction: 5%

## C(=NNC1=NCCN1)c1ccc2nc(-c3ccccc3)cn2c1
Acanthocheilonema viteae
  Reduction: 20%
Brugia pahangi
  Reduction: 0%

## C(/C=C/c1ccc(-c2cn3cc(/C=C/C=NNC4=NCCCN4)ccc3n2)cc1)=NNC1=NCCCN1
Meriones unguiculatus [9]
  Reduction: 100%
Meriones unguiculatus [10]
  Reduction: 73%
Meriones unguiculatus [12]
  Reduction: 13%
Meriones unguiculatus [11]
  Reduction: 38%
[1]
  Reduction: 50%
Meriones unguiculatus [2]
  Reduction: 38%
Acanthocheilonema viteae; 100 mg/kg
  Reduction: 100% and 64%

## CC(C)NC(=N)c1ccc(/C=C/c2cn3cc(C(=N)NC(C)C)ccc3n2)cc1
Meriones unguiculatus [3]
  Reduction: Toxic
Meriones unguiculatus [4]
  Reduction: Toxic

## C(=NNC1=NCCCN1)c1ccc2nc(-c3ccccc3)cn2c1
Acanthocheilonema viteae
  Reduction: 30%
Brugia pahangi
  Reduction: 0%

## C(=NNc1ccccn1)c1ccc(-c2cn3cc(C=NNc4ccccn4)ccc3n2)cc1
Acanthocheilonema viteae
  Reduction: 0%
Brugia pahangi
  Reduction: 0%

## C(=Cc1ccc(-c2cn3ccccc3n2)cc1)C1=NCCS1
Acanthocheilonema viteae
  Reduction: 0%
Brugia pahangi
  Reduction: 0%

## C(=NNC1=NCCN1)c1ccc(/C=C/c2cn3cc(C=NNC4=NCCN4)ccc3n2)cc1
Acanthocheilonema viteae
  Reduction: 24%
Brugia pahangi
  Reduction: 4%

## N=C(/C=C/c1ccc(-c2cn3cc(/C=C/C(=N)N4CCCC4)ccc3n2)cc1)N1CCCC1
Meriones unguiculatus [13]
  Reduction: 0%
Meriones unguiculatus [14]
  Reduction: 72%

## c1ccc(-c2cn3cc(C4=NCCN4)ccc3n2)cc1
Acanthocheilonema viteae
  Reduction: 0%
Brugia pahangi
  Reduction: 42%

## N=C(NN=Cc1ccc(-c2cn3ccccc3n2)cc1)N1CCOCC1
Acanthocheilonema viteae
  Reduction: 0%
Brugia pahangi
  Reduction: 12%

## C(=NNC1=NCCN1)c1ccc(-c2cn3ccccc3n2)cc1
Acanthocheilonema viteae
  Reduction: 60%
Brugia pahangi
  Reduction: 0%

## C(=NNC1=NCCCN1)c1ccc(-c2cn3cc(C=NNC4=NCCCN4)ccc3n2)cc1
Meriones unguiculatus [9]
  Reduction: 100%
Meriones unguiculatus [7]
  Reduction: 88%
Meriones unguiculatus [15]
  Reduction: 16%
Meriones unguiculatus [12]
  Reduction: 0%
Meriones unguiculatus [11]
  Reduction: 0%
[1]; 12.5 mg/kg
  Reduction: 100% and 64%
Acanthocheilonema viteae
  Reduction: 100%
Meriones unguiculatus [8]
  Reduction: 11%
Meriones unguiculatus [16]
  Reduction: 100%
Brugia pahangi; 100 mg/kg
  Reduction: 9% and 0%
Meriones unguiculatus [14]; 6.25 mg/kg
  Reduction: 100% and 75%
Meriones unguiculatus [17]
  Reduction: 0%
Meriones unguiculatus [18]
  Reduction: 73%
